Source: ChEMBL document CHEMBL4513216, “Probing the Open Global Health Chemical Diversity Library for Multistage-Active Starting Points for Next-Generation Antimalarials” (ACS Infect Dis, 2020)

Test: Toxicity liver stage against HepG2, at 10uM
Assay type: cell-based
Design: test concentration 10 uM, cell line HepG2-A16-CD81EGFP
Conditions: human, HepG2-A16-CD81EGFP cells; read-out: INHIBITION
In short: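 Uninfected HepG2-A16-CD81EGFP cells, 3 × 10^3 per well, 1536-well, plated on prespotted compound at 10 μM final, parasite-free screening media added to match infected plates; puromycin 10 μM positive, DMSO 0.5% negative; run in parallel with 48 h PbLuc assay at 37 °C, 5% CO2; viability by CellTiter-Glo luminescence, normalized to controls.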

Going from Cc1cc(NCCc2nc(C)c[nH]2)nc(-c2ccccc2O)n1 to Cc1cc(CN2CCC(CNC(=O)c3nccc4ccccc34)C2)[nH]n1 (stereo not given), the cytotoxicity at 10 µM rises from 1.5% to 14.1%.

Going from Cc1nccc(N[C@H]2CN(C(=O)CN3CCOCC3)C[C@@H]2C(C)C)n1 to CC(C)CC(=O)N1C[C@@H]2CCN(c3ncccn3)C[C@@H]2C1, the cytotoxicity at 10 µM rises from -7.92% to -1.63%.

Going from CCN(CC)CCCNc1nccc(-c2cn(C)nc2C)n1 to Cc1ncsc1CN1Cc2cn(C)nc2C(COCC2CC2)C1 (stereo not given), the cytotoxicity at 10 µM falls from -2.92% to -67.3%.

Compared with CC(=O)N1CC2(CCN(c3ccc4ccccc4n3)CC2)CC1C(=O)O (stereo not given), CCCS(=O)(=O)N1CCC2(CC1)CC(=O)N(CCCc1ccccc1)C2 is higher in cytotoxicity at 10 µM: 5.33% for the first, 8.35% for the second.

Going from O=C(CCCn1cncn1)N1CCCC1c1nc(-c2ccccc2)no1 (stereo not given) to Cn1cc(C2CCCN2C(=O)COCCOc2ccccc2)cn1 (stereo not given), the cytotoxicity at 10 µM falls from 0.997% to -16.3%.

First: COc1cccn(CC(=O)N(C)CCSC)c1=O
Second: COc1ccc(F)cc1C(=O)C1CCCN(Cc2ccc(C)s2)C1 (stereo not given)
The cytotoxicity at 10 µM of the first is higher: 5.03% for the first, -1.84% for the second.

Going from N[C@@H](Cc1c[nH]cn1)C(=O)N1CCC(Oc2ccc(Cl)cc2)CC1 to CN1CCCN(C(=O)c2csc3nc(-c4ccc(Cl)cc4)cn23)CC1, the cytotoxicity at 10 µM rises from -2.13% to 2.14%.

First: CN(C)CC(=O)NC1CC(C)(C)Cc2nc(C(C)(C)C)ncc21 (stereo not given)
Second: Cc1ccc2nccc(C(=O)N3CCOC(CCN(C)C)C3)c2c1 (stereo not given)
The cytotoxicity at 10 µM of the first is lower: -13.4% for the first, 10.8% for the second.

First: O=C(CCN1CCCO1)N1CC[C@@H](CNC(=O)N2CCCC2)[C@H](O)C1
Second: O=C([C@H]1C[C@H]2OCC[C@H]2N(CCc2ccccc2)C1)N1CCCO1
The cytotoxicity at 10 µM of the first is higher: 0.275% for the first, -72.8% for the second.

Going from CN(Cc1nc(Cc2cccc(C(F)(F)F)c2)no1)C1CCCCC1 to CCCc1c(C(=O)NC2CCCC2)nnn1-c1ccc(OC)cc1, the cytotoxicity at 10 µM rises from 1.99% to 5.65%.

First: Cc1ccc(Cl)c(NC(=O)c2cccc(CN3CC[C@H](O)C3)c2)c1
Second: NC(=O)C1CCCN(c2ccc(CNC(=O)c3csnn3)cc2)C1 (stereo not given)
The cytotoxicity at 10 µM of the first is lower: -11.9% for the first, -2.18% for the second.

Going from OCC(O)CN(CCN1CCOCC1)Cc1ccco1 (stereo not given) to Cc1cccc(COC[C@@H]2CC[C@H]3[C@H](CCN3Cc3ccco3)O2)n1, the cytotoxicity at 10 µM falls from -4.7% to -9.81%.

Compared with CNc1ccnc(N2CCCC(C(=O)c3ccccn3)C2)n1 (stereo not given), O=C(CN1C[C@@H]2CC[C@H]1CN(Cc1ccccn1)C2)Nc1ccccc1 is higher in cytotoxicity at 10 µM: -12.1% for the first, -5.92% for the second.

First: O=C1NCC(c2ccc(F)cc2)Cc2[nH]c(CCN3CCCC3)nc21 (stereo not given)
Second: COc1ncc(C2(O)CCN(Cc3cccc(F)c3F)CC2)c(OC)n1
The cytotoxicity at 10 µM of the first is higher: -0.65% for the first, -8.33% for the second.

First: CCN1CC(C(=O)NCCn2cccc2)CC1=O (stereo not given)
Second: CN(Cc1nccn1C)C1CCCN(CCCc2ccccc2)C1 (stereo not given)
The cytotoxicity at 10 µM of the first is lower: -4.72% for the first, 1.17% for the second.

Compared with c1ccc(C(CC2CN(Cc3ncc[nH]3)CCO2)c2ccccc2)cc1 (stereo not given), Cc1ccc(-c2noc(CN3CCOC(Cn4cncn4)C3)n2)cc1 (stereo not given) is lower in cytotoxicity at 10 µM: -0.73% for the first, -4.15% for the second.

Going from c1ccc2c(c1)CC(n1ccnc1-c1cc3n(n1)CCNC3)CO2 (stereo not given) to Cc1cnn(CC2CN(c3nc4ccccc4o3)CCO2)c1 (stereo not given), the cytotoxicity at 10 µM falls from 4.58% to -16.5%.

First: CCc1[nH]c2ccc(CNC(=O)Cc3c(C)nc(N)nc3C)cc2c1C
Second: CCc1cnc(N)nc1NCc1ccc(OC)c(OC)c1
The cytotoxicity at 10 µM of the first is lower: 2.02% for the first, 3.48% for the second.

Going from Cc1nnc(SCc2ccccn2)s1 to Cc1cc(C(=O)N2CC[C@]3(C[C@@H](OCc4ccccn4)CO3)C2)c(C)o1, the cytotoxicity at 10 µM falls from -9.13% to -78.7%.

First: Cc1cc(C)n(CNc2nonc2C(N)=O)n1
Second: Cc1cc(C[C@@H]2CCC[C@H]2NCc2ccccc2C)on1
The cytotoxicity at 10 µM of the first is lower: -13% for the first, -5.28% for the second.

First: COc1ccc(C(O)CNC(=O)NCCc2csc(C)n2)cc1 (stereo not given)
Second: Cc1cnn(CCNCc2csc(-c3ccc(C(N)=O)cc3)n2)c1
The cytotoxicity at 10 µM of the first is higher: -6.16% for the first, -7.75% for the second.

First: CCOc1ccccc1N1CCN(C(=O)c2cc[nH]n2)CC1
Second: Cc1cc(C(=O)N2CCc3ncc(CN4CCCC4)n3CC2)no1
The cytotoxicity at 10 µM of the first is higher: -11% for the first, -108% for the second.

Compared with CCc1noc(C(C)N2CCC(N3CCCCC3)CC2)n1 (stereo not given), c1cnc(N2CCO[C@H]3[C@H](OCCN4CCCC4)CC[C@@H]32)nc1 is lower in cytotoxicity at 10 µM: -4.8% for the first, -11.8% for the second.

Compared with CC(C)Cc1cc(C(=O)N2CCCC(n3cncn3)C2)[nH]n1 (stereo not given), Cn1cc(CN2C[C@H]3CCN(C(=O)c4cscn4)C[C@H]3C2)cn1 is higher in cytotoxicity at 10 µM: -3.9% for the first, 4.12% for the second.

Going from Cc1cc(CN2C[C@@H]3COC[C@]3(CNS(C)(=O)=O)C2)no1 to COCCN1CCC2(CC1)CC(Nc1ccc(C)nn1)CO2 (stereo not given), the cytotoxicity at 10 µM rises from -71.2% to -0.818%.

Going from COc1cc(CNCC(O)c2cccc(F)c2)cc2c1OCO2 (stereo not given) to CCN1CCC2(CC1)CC(NCc1ccncc1)c1ccccc1O2 (stereo not given), the cytotoxicity at 10 µM rises from -6.31% to 0.254%.

First: Cc1occc1C(=O)N1CCOCC2(CCN(C3CCOCC3)C2)C1 (stereo not given)
Second: c1cnc(N2CCCC3(CCN(CC4CC4)C3)C2)nc1 (stereo not given)
The cytotoxicity at 10 µM of the first is higher: 1.47% for the first, -76.9% for the second.

In the case of Fc1cnc(N2CCCC3(CCN(Cc4ccsc4)C3)C2)nc1 (stereo not given), the cytotoxicity at 10 µM was -2.83%.
